Laboratory results: ChEMBL document CHEMBL3992547, “Antimicrobial activity of rhodanine-3-acetic acid derivatives” (Bioorg Med Chem, 2017)
Values after ≈ are worked out from the molar mass of the structure shown. Active and inactive are the calls of the source. The rule behind the calls is not given here.

Key:
[1] = test system: Mycobacterium tuberculosis; assay: Antimycobacterial activity against Mycobacterium tuberculosis H37Rv 331/88 measured after 14 days by micromethod; format: functional; conditions: H37Rv 331/88, 336 h
[2] = test system: Mycobacterium tuberculosis; assay: Antimycobacterial activity against Mycobacterium tuberculosis H37Rv 331/88 measured after 21 days by micromethod; format: functional; conditions: H37Rv 331/88, 504 h
Mycobacterium avium [3] = assay: Antimycobacterial activity against Mycobacterium avium 330/88 measured after 14 days by micromethod; format: functional; conditions: 330/88, 336 h
Mycobacterium avium [4] = assay: Antimycobacterial activity against Mycobacterium avium 330/88 measured after 21 days by micromethod; format: functional; conditions: 330/88, 504 h
Mycobacterium kansasii [5] = assay: Antimycobacterial activity against Mycobacterium kansasii isolate 235/80 after 7 days by micromethod; format: functional; conditions: isolate 235/80, 168 h
Mycobacterium kansasii [6] = assay: Antimycobacterial activity against Mycobacterium kansasii isolate 235/80 after 14 days by micromethod; format: functional; conditions: isolate 235/80, 336 h
Mycobacterium kansasii [7] = assay: Antimycobacterial activity against Mycobacterium kansasii isolate 235/80 after 21 days by micromethod; format: functional; conditions: isolate 235/80, 504 h
Mycobacterium kansasii [8] = assay: Antimycobacterial activity against Mycobacterium kansasii isolate 6509/96 after 7 days by micromethod; format: functional; conditions: isolate 6509/96, 168 h
Mycobacterium kansasii [9] = assay: Antimycobacterial activity against Mycobacterium kansasii isolate 6509/96 after 14 days by micromethod; format: functional; conditions: isolate 6509/96, 336 h
Mycobacterium kansasii [10] = assay: Antimycobacterial activity against Mycobacterium kansasii isolate 6509/96 after 21 days by micromethod; format: functional; conditions: isolate 6509/96, 504 h
[11] = Solubility of the compound in Sula's semisynthetic medium up to 1 mM; format: physicochemical
Staphylococcus aureus [12] = assay: Antibacterial activity against Staphylococcus aureus CCM 4516/08 incubated for 24 hrs under dark condition by microdilution broth assay; format: functional; conditions: CCM 4516/08, 24 h
Summary of the method: (§1)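 Broth microdilution per M07-A07, modified, in Mueller-Hinton broth adjusted to pH 7.4 (±0.2). Inoculum is prepared in sterile water to McFarland 0.5 (1.5 × 10⁸ CFU/mL). Plates are incubated in the dark at 35 °C in humid air. MIC is read after 24 and 48 h as at least 95% growth reduction versus control (IC₉₅).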

Staphylococcus aureus [13] = assay: Antibacterial activity against Staphylococcus aureus CCM 4516/08 incubated for 48 hrs under dark condition by microdilution broth assay; format: functional; conditions: CCM 4516/08, 48 h; summary of the method: as §1
Staphylococcus aureus [14] = assay: Antibacterial activity against methicillin-resistant Staphylococcus aureus H 5996/08 incubated for 24 hrs under dark condition by microdilution broth assay; format: functional; conditions: H 5996/08, 24 h
Summary of the method: (§2)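 Microdilution broth method modified per M07-A07, in Mueller-Hinton broth adjusted to pH 7.4 (±0.2). Inoculum made in sterile water to 0.5 McFarland (1.5 × 10⁸ CFU/mL). Plates incubated in the dark at 35 °C in a humid atmosphere, with reads at 24 and 48 h. MIC taken as at least 95% growth reduction (IC₉₅) versus control.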

Staphylococcus aureus [15] = assay: Antibacterial activity against methicillin-resistant Staphylococcus aureus H 5996/08 incubated for 48 hrs under dark condition by microdilution broth assay; format: functional; conditions: H 5996/08, 48 h; summary of the method: as §2
[16] = test system: Staphylococcus epidermidis; assay: Antibacterial activity against Staphylococcus epidermidis H 6966/08 incubated for 24 hrs under dark condition by microdilution broth assay; format: functional; conditions: H 6966/08, 24 h; summary of the method: as §1
[17] = test system: Staphylococcus epidermidis; assay: Antibacterial activity against Staphylococcus epidermidis H 6966/08 incubated for 48 hrs under dark condition by microdilution broth assay; format: functional; conditions: H 6966/08, 48 h; summary of the method: as §1
Escherichia coli [18] = assay: Antibacterial activity against Escherichia coli CCM 4517 incubated for 24 hrs under dark condition by microdilution broth assay; format: functional; conditions: CCM 4517, 24 h; summary of the method: as §1
Escherichia coli [19] = assay: Antibacterial activity against Escherichia coli CCM 4517 incubated for 48 hrs under dark condition by microdilution broth assay; format: functional; conditions: CCM 4517, 48 h; summary of the method: as §1
Klebsiella pneumoniae [20] = assay: Antibacterial activity against Klebsiella pneumoniae D 11750/08 up to 500 uM incubated for 24 to 48 hrs under dark condition by microdilution broth assay; format: functional; summary of the method: as §1
Klebsiella pneumoniae [21] = assay: Antibacterial activity against ESBL positive Klebsiella pneumoniae J 14368/08 up to 500 uM incubated for 24 to 48 hrs under dark condition by microdilution broth assay; format: functional; summary of the method: as §1
Pseudomonas aeruginosa = assay: Antibacterial activity against Pseudomonas aeruginosa CCM 1961 up to 500 uM incubated for 24 to 48 hrs under dark condition by microdilution broth assay; format: functional; summary of the method: as §1
Candida albicans [22] = assay: Antifungal activity against Candida albicans ATCC 44859 after 24 hrs by microdilution broth assay; format: functional; conditions: ATCC 44859, 24 h
Summary of the method: (§3)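 Broth microdilution per CLSI M27-A3 and M38-A2 in RPMI 1640 with glutamine, buffered to pH 7.0 with MOPS. Compounds are diluted in DMSO. Final inoculum is 5 × 10³ CFU/mL for yeasts and 0.5–5 × 10⁴ CFU/mL for moulds. Plates are incubated in the dark at 35 °C in humid air and read visually and/or at 540 nm after 24 and 48 h. MIC is ≥80% growth reduction (IC₈₀) for yeasts and ≥50% (IC₅₀) for filamentous fungi.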

Candida albicans [23] = assay: Antifungal activity against Candida albicans ATCC 44859 after 48 hrs by microdilution broth assay; format: functional; conditions: ATCC 44859, 48 h; summary of the method: as §3
Candida tropicalis [24] = assay: Antifungal activity against Candida tropicalis 156 after 24 hrs by microdilution broth assay; format: functional; conditions: Candida tropicalis, 156, 24 h; summary of the method: as §3
Candida tropicalis [25] = assay: Antifungal activity against Candida tropicalis 156 after 48 hrs by microdilution broth assay; format: functional; conditions: Candida tropicalis, 156, 48 h; summary of the method: as §3
Nakaseomyces glabratus [26] = assay: Antifungal activity against Candida glabrata 20/I after 24 hrs by microdilution broth assay; format: functional; summary of the method: as §3
Nakaseomyces glabratus [27] = assay: Antifungal activity against Candida glabrata 20/I after 48 hrs by microdilution broth assay; format: functional; summary of the method: as §3
Trichosporon asahii [28] = assay: Antifungal activity against Trichosporon asahii 1188 after 24 hrs by microdilution broth assay; format: functional; conditions: Trichosporon asahii, 1188, 24 h; summary of the method: as §3
Trichosporon asahii [29] = assay: Antifungal activity against Trichosporon asahii 1188 after 48 hrs by microdilution broth assay; format: functional; conditions: Trichosporon asahii, 1188, 48 h; summary of the method: as §3
Aspergillus fumigatus [30] = assay: Antifungal activity against Aspergillus fumigatus 231 after 24 hrs by microdilution broth assay; format: functional; conditions: Aspergillus fumigatus, 231, 24 h; summary of the method: as §3
Aspergillus fumigatus [31] = assay: Antifungal activity against Aspergillus fumigatus 231 after 48 hrs by microdilution broth assay; format: functional; conditions: Aspergillus fumigatus, 231, 48 h; summary of the method: as §3
[32] = test system: Trichophyton mentagrophytes; assay: Antifungal activity against Trichophyton mentagrophytes 445 after 72 hrs by microdilution broth assay; format: functional; conditions: Trichophyton mentagrophytes, 445, 72 h
Summary of the method: (§4)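 Broth microdilution per CLSI M38-A2 in RPMI 1640 with glutamine, buffered to pH 7.0 with MOPS, with DMSO as diluent. Final inoculum is 0.5–5 × 10⁴ CFU/mL. Plates are incubated in the dark at 35 °C in humid air and read visually and/or at 540 nm after 72 and 120 h. MIC is at least 50% growth reduction versus control.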

[33] = test system: Trichophyton mentagrophytes; assay: Antifungal activity against Trichophyton mentagrophytes 445 after 120 hrs by microdilution broth assay; format: functional; conditions: Trichophyton mentagrophytes, 445, 120 h; summary of the method: as §4
Pichia kudriavzevii = assay: Antifungal activity against Candida krusei E28 after 24 to 48 hrs hrs by microdilution broth assay; format: functional; summary of the method: as §3
Lichtheimia corymbifera = assay: Antifungal activity against Absidia corymbifera 272 after 24 to 48 hrs hrs by microdilution broth assay; format: functional; summary of the method: as §3
Enterococcus [34] = assay: Antibacterial activity against Enterococcus sp. J 14365/08 incubated for 24 hrs under dark condition by microdilution broth assay; conditions: J 14365/08, 24 h
Enterococcus [35] = assay: Antibacterial activity against Enterococcus sp. J 14365/08 incubated for 48 hrs under dark condition by microdilution broth assay; conditions: J 14365/08, 48 h

SMILES	MIC [1]	MIC [2]	MIC (Mycobacterium avium [3])	MIC (Mycobacterium avium [4])	MIC (Mycobacterium kansasii [5])	MIC (Mycobacterium kansasii [6])	MIC (Mycobacterium kansasii [7])	MIC (Mycobacterium kansasii [8])	MIC (Mycobacterium kansasii [9])	MIC (Mycobacterium kansasii [10])	solubility [11]	MIC95 (Staphylococcus aureus [12])	MIC95 (Staphylococcus aureus [13])	MIC95 (Staphylococcus aureus [14])	MIC95 (Staphylococcus aureus [15])	MIC95 [16]	MIC95 [17]	MIC95 (Escherichia coli [18])	MIC95 (Escherichia coli [19])	Activity (Klebsiella pneumoniae [20])	also measured
O=C(CN1C(=O)CSC1=S)Oc1ccc(C(F)(F)F)cc1	500 µM (≈ 168 µg/mL)	1000 µM (≈ 335 µg/mL)	1000 µM (≈ 335 µg/mL)	1000 µM (≈ 335 µg/mL)	1000 µM (≈ 335 µg/mL)	1000 µM (≈ 335 µg/mL)	1000 µM (≈ 335 µg/mL)	1000 µM (≈ 335 µg/mL)	1000 µM (≈ 335 µg/mL)	1000 µM (≈ 335 µg/mL)	Soluble	15.6 µM (≈ 5.24 µg/mL)	62.5 µM (≈ 21 µg/mL)	15.6 µM (≈ 5.24 µg/mL)	62.5 µM (≈ 21 µg/mL)	15.6 µM (≈ 5.24 µg/mL)	62.5 µM (≈ 21 µg/mL)	> 500 µM	> 500 µM	inactive	Activity (Klebsiella pneumoniae [21]): inactive; Activity (Pseudomonas aeruginosa): inactive; MIC80 (Candida albicans [22]): > 500 µM; MIC80 (Candida albicans [23]): > 500 µM; MIC80 (Candida tropicalis [24]): > 500 µM; MIC80 (Candida tropicalis [25]): > 500 µM; MIC80 (Nakaseomyces glabratus [26]): 500 µM (≈ 168 µg/mL); MIC80 (Nakaseomyces glabratus [27]): > 500 µM; MIC80 (Trichosporon asahii [28]): 500 µM (≈ 168 µg/mL); MIC80 (Trichosporon asahii [29]): > 500 µM; MIC50 (Aspergillus fumigatus [30]): > 500 µM; MIC50 (Aspergillus fumigatus [31]): > 500 µM; MIC50 [32]: 125 µM (≈ 41.9 µg/mL); MIC50 [33]: 250 µM (≈ 83.8 µg/mL); Activity (Pichia kudriavzevii): inactive; Activity (Lichtheimia corymbifera): inactive; MIC95 (Enterococcus [34]): 15.6 µM (≈ 5.24 µg/mL); MIC95 (Enterococcus [35]): 62.5 µM (≈ 21 µg/mL)
O=C(O)CN1C(=O)/C(=C/c2ccc(O)cc2)SC1=S	1000 µM (≈ 295 µg/mL)	1000 µM (≈ 295 µg/mL)	1000 µM (≈ 295 µg/mL)	1000 µM (≈ 295 µg/mL)	1000 µM (≈ 295 µg/mL)	1000 µM (≈ 295 µg/mL)	1000 µM (≈ 295 µg/mL)	1000 µM (≈ 295 µg/mL)	1000 µM (≈ 295 µg/mL)	1000 µM (≈ 295 µg/mL)	Soluble	500 µM (≈ 148 µg/mL)	> 500 µM	500 µM (≈ 148 µg/mL)	> 500 µM	250 µM (≈ 73.8 µg/mL)	500 µM (≈ 148 µg/mL)	> 500 µM	> 500 µM	inactive	Activity (Klebsiella pneumoniae [21]): inactive; Activity (Pseudomonas aeruginosa): inactive; MIC80 (Candida albicans [22]): 500 µM (≈ 148 µg/mL); MIC80 (Candida albicans [23]): 500 µM (≈ 148 µg/mL); MIC80 (Candida tropicalis [24]): > 500 µM; MIC80 (Candida tropicalis [25]): > 500 µM; MIC80 (Nakaseomyces glabratus [26]): > 500 µM; MIC80 (Nakaseomyces glabratus [27]): > 500 µM; MIC80 (Trichosporon asahii [28]): > 500 µM; MIC80 (Trichosporon asahii [29]): > 500 µM; MIC50 (Aspergillus fumigatus [30]): > 500 µM; MIC50 (Aspergillus fumigatus [31]): > 500 µM; MIC50 [32]: > 500 µM; MIC50 [33]: > 500 µM; Activity (Pichia kudriavzevii): inactive; Activity (Lichtheimia corymbifera): inactive; MIC95 (Enterococcus [34]): > 500 µM; MIC95 (Enterococcus [35]): > 500 µM
